Consider one compound from ChEMBL document CHEMBL3997810, “A Novel Potent Anticancer Compound Optimized from a Natural Oridonin Scaffold Induces Apoptosis and Cell Cycle Arrest through the Mitochondrial Pathway” (J Med Chem, 2017).

Series [1] deals with MCF7. Kind of series: Cell cycle arrest in human MCF7 cells assessed as accumulation at G2/M phase at 1 uM after 48 hrs by propidium iodide staining based flow cytometry (reference value: 13.05%). It is filed as functional. A digest of the protocol:
(§1)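 MCF-7 cells, 5 × 10^4 per well, seeded overnight, then exposed to 0.125–1 μM compound, or DMSO, for 48 h. Ethanol-fixed (70%, −20 °C, 12 h) and stained with PI/RNase at 37 °C for 30 min. Phase distribution determined by flow cytometry.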
A general note: Flow cytometry measures light scatter and fluorescence of single cells or particles in a stream.

The test system of series [2] is MCF7. The experiment in a line: Induction of apoptosis in human MCF7 cells assessed as late apoptotic cells at 0.5 uM after 24 hrs by Annexin-V FITC/propidium iodide staining based flow cytometry (reference value: 0.255%). The series is classed as functional.
In series [3] the test system is MCF7. Kind of series: Induction of apoptosis in human MCF7 cells assessed as necrotic cells at 1 uM after 24 hrs by Annexin-V FITC/propidium iodide staining based flow cytometry (reference value: 0.102%). It is filed as functional.
The test system of series [4] is Mus musculus. Kind of series: Toxicity in Balb/c nude mouse xenografted with human MCF7 cells assessed as changes in body weight at 20 mg/kg/day, iv for 4 weeks measured once in 2 days during compound dosing. It is filed as organism-based. To be noted: in vivo. The method, boiled down: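 Mice received 1 × 10^6 tumor cells subcutaneously in the right flank: MCF-7 in male BALB/c nude mice aged six weeks, H22 in male ICR mice aged five weeks. After 7 d they were randomized (six or eight per group). Dosing was 20 mg/kg iv daily in 10% DMF/2% poloxamer/88% saline for 21 or 28 days; saline control. Body weight was recorded every 2 days.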
On the technique in general: In xenograft studies the graft and the host belong to different species.

The subject of series [5] is MCF7. The experiment in a line: Cell cycle arrest in human MCF7 cells assessed as accumulation at G1 phase at 1 uM after 48 hrs by propidium iodide staining based flow cytometry (reference value: 49.77%). It is filed as functional. The method, boiled down: as §1
Series [6] has as its system Bel-7402. The experiment in a line: Cell cycle arrest in human Bel7402 cells assessed as accumulation at S phase at 0.5 uM after 48 hrs by propidium iodide staining based flow cytometry (reference value: 8.78%). It is filed as functional.
The test system of series [7] is MCF7. Kind of series: Cell cycle arrest in human MCF7 cells assessed as accumulation at S phase at 1 uM after 48 hrs by propidium iodide staining based flow cytometry (reference value: 37.18%). The series is classed as functional. The method, boiled down: as §1
In series [8] the test system is MCF7. The experiment in a line: Cell cycle arrest in human MCF7 cells assessed as accumulation at G1 phase at 0.25 uM after 48 hrs by propidium iodide staining based flow cytometry (reference value: 49.77%). It is filed as functional. The method, boiled down: as §1
For series [9], the system named is MCF7. The experiment in a line: Induction of apoptosis in human MCF7 cells assessed as early apoptotic cells at 1 uM after 24 hrs by Annexin-V FITC/propidium iodide staining based flow cytometry (reference value: 2.65%). It is filed as functional.
The test system of series [10] is Bel-7402. The experiment in a line: Antiproliferative activity against human Bel7402 cells after 72 hrs by MTT assay. It is filed as functional, cell-based. The conditions noted are these: Bel-7402, 72 h. A digest of the protocol:
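MGC-803 and MCF-7 cells grown in DMEM (MCF-7 with 1× NEAA); Bel-7402 and K562 grown in RPMI 1640; all media with 10% FBS. Cells seeded at 3500/well, pre-incubated 24 h, then exposed to compounds in fresh medium (DMSO ≤0.25%) for 72 h at 37 °C. MTT read-out at 570 nm. Quadruplicate wells, repeated three times; means ± SD (n = 3).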
For orientation: Formazan colour is commonly taken as a measure of viable cells.

Series [11] deals with MCF7. Kind of series: Induction of mitochondrial membrane potential depolarization in human MCF7 cells assessed as ratio of red fluorescence to green fluorescence at 1 uM after 36 hrs by JC1 staining based fluorescence microscopic method (reference value: 1.433). It is filed as functional. The method, boiled down: (§2)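 MCF-7 cells were treated with 0, 0.25, 0.5 or 1 μM for 36 h and loaded with 10 μg/mL JC-1 for 30 min at 37 °C, then washed in PBS. Monomers were read at ex 490/em 535 nm and aggregates at ex 525/em 600 nm, by plate reader or fluorescence microscopy. The red/green ratio came from 10,000 cells per group, in triplicate, mean ± SD.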

Series [12] concerns Bel-7402. Kind of series: Cell cycle arrest in human Bel7402 cells assessed as accumulation at G1 phase at 4 uM after 48 hrs by propidium iodide staining based flow cytometry (reference value: 34.61%). The series is classed as functional.
In series [13] the test system is Bel-7402. The experiment in a line: Cell cycle arrest in human Bel7402 cells assessed as accumulation at S phase at 1 uM after 48 hrs by propidium iodide staining based flow cytometry (reference value: 8.78%). The series is classed as functional.
In series [14] the test system is MCF7. The experiment in a line: Inhibition of colony formation in human MCF7 cells incubated for 24 hrs measured after 10 days by crystal violet staining based microscopic method. The series is classed as functional, cell-based. A digest of the protocol: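 MCF-7 cells were plated at 3 × 10^2 per well and left overnight, then exposed to 0, 75, 150 or 300 nM (DMSO vehicle) for 24 h. Medium was removed and cells grew a further 10 days. Colonies were fixed in methanol for 15 min, stained with 0.1% crystal violet for 15 min and counted; a colony was >50 cells. At least three independent experiments, mean ± SD.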

For series [15], the system named is Bel-7402. The experiment in a line: Cytotoxicity against human Bel7402 cells at 10 to 50 uM after 24 hrs by LDH assay. The series is classed as functional, cell-based. A digest of the protocol:
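Membrane integrity assay on MCF-7 and Bel-7402 cells seeded at ~5 × 10^3 per well for 24 h, then given compounds at 10, 20 or 50 μM. Culture medium collected and assayed with CytoTox-ONE LDH reagent for 10 min, followed by stop solution. Fluorescence read at Ex 560/Em 590 nm. Expressed as percentage of unstimulated cells.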

Series [16] has as its system Bel-7402. Kind of series: Cell cycle arrest in human Bel7402 cells assessed as accumulation at G1 phase at 2 uM after 48 hrs by propidium iodide staining based flow cytometry (reference value: 34.61%). It is filed as functional.
Series [17] concerns the target T1, M-phase inducer phosphatase 3 (Homo sapiens) (UniProt P30307).
T1 sequence (whole entry): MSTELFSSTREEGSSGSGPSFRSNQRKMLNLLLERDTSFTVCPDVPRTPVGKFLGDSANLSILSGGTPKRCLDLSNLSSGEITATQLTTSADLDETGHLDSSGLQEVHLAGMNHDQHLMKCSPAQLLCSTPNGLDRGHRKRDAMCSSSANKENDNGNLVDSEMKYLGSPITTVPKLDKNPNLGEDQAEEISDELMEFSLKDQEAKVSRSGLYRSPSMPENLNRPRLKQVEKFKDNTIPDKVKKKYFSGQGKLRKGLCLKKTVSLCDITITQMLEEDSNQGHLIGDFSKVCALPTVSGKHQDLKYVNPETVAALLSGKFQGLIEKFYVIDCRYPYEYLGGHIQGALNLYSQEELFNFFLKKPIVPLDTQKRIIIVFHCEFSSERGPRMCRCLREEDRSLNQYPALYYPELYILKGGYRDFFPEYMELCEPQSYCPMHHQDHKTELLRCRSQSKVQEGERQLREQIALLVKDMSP
The experiment in a line: Induction of cdc25c phosphorylation in human MCF7 cells after 48 hrs by Western blot method. It is filed as cell-based. The method, boiled down: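 MCF-7 cells were treated at 0, 0.125, 0.25, 0.5 or 1 μM for 48 h, washed in ice-cold PBS and lysed on ice for 20 min. Lysates were spun at 13,000 g, 4 °C. 20 μg protein was run on SDS-PAGE and blotted to PVDF, probed overnight at 4 °C with primary antibodies, then with fluorescent secondary antibodies. Band density was expressed relative to β-actin; three independent experiments.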

Series [18] relates to MCF7. The experiment in a line: Induction of mitochondrial membrane potential depolarization in human MCF7 cells after 36 hrs by JC1 staining based fluorescence microscopic method. The series is classed as functional, cell-based. The method, boiled down:
as §2

Calls of active or inactive are those of the source. The calls are words filed in the database; no cut-off is given here.

`C=C1C(=O)[C@]23[C@H](OC(=O)/C=C/c4ccccc4)[C@H]1CC[C@H]2[C@]12C=CCC(C)(C)[C@H]1[C@H](O)[C@]3(O)OC2`: the Activity is 34.23% in [1]; 30.2% in series [2]; 1.14% in series [3]; “Non-Toxic” in series [4]; 35.75% in [5]; 7.61% in series [6]. Also, the Activity amounted to 30.01% in [7]; 49.37% in [8]; 22.4% in [9]; 27.44% in series [12]; 8.51% in series [13]; 31.15% in series [16]. Also, the Activity entry in series [17] and in series [18] was “Dose-dependent effect” each time. In [10], this compound came in with an IC50 of 1030 nM. For the same compound, the Ratio in series [11] worked out at 0.385. Moreover, the inhibition entry in series [14] is “Dose-dependent effect”. Besides, in [15], the outcome was inactive.

What is called IC50 is the concentration needed to halve the response being measured. A lower IC50 goes with inhibition by little substance.
